Experimental data taken from article PMC7655718 (The Journal of antibiotics, 2020).
≈ marks a conversion by molar mass, not a printed value. Read-outs that look alike come from different tables or passages of the source.

Experiments:
[1] = tested on: S. aureus ATCC 25923 (Sa23); assay: MIC, microdilution with resazurin; type: cell-based; settings: Staphylococcus aureus, ATCC25923, read-out: MIC Sa23
Method in brief: (§1)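 Compounds dissolved in DMSO at 2 mg/mL. Overnight blood-agar colonies were suspended in PBS to 0.5 McFarland, then diluted in Mueller Hinton broth to about 1x10^6 cfu/mL with resazurin (1:1000 of 0.1% w/v stock). Twofold DMSO dilutions were added 1:40, giving 50 to 0.4 μg/mL at 2.5% DMSO. Incubation was 35 °C for 16-20 h. Blue/non-turbid wells counted as inhibited, pink/turbid as grown.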

[2] = tested on: S. aureus ATCC 33591 (Sa91); assay: MIC, microdilution with resazurin; type: cell-based; settings: Staphylococcus aureus, ATCC33591, read-out: MIC Sa91
Method in brief: as §1

[3] = tested on: S. aureus ATCC 33592 (Sa92); assay: MIC, microdilution with resazurin; type: cell-based; settings: Staphylococcus aureus, ATCC33592, read-out: MIC Sa92
Method in brief: as §1

[4] = tested on: S. aureus ATCC 700699 (Sa99); assay: MIC, microdilution with resazurin; type: cell-based; settings: Staphylococcus aureus, ATCC700699, read-out: MIC Sa99
Method in brief: as §1

[5] = tested on: S. aureus BAA-2312 (Sa12); assay: MIC, microdilution with resazurin; type: cell-based; settings: Staphylococcus aureus, BAA2312, read-out: MIC Sa12
Method in brief: as §1

[6] = tested on: S. epidermidis 700296 (Se); assay: MIC, microdilution with resazurin; type: cell-based; settings: Staphylococcus epidermidis, read-out: MIC Se
Method in brief: as §1

[7] = tested on: B. subtilis ATCC 6623 (Bs); assay: MIC, microdilution with resazurin; type: cell-based, Bacillus subtilis; settings: Bacillus subtilis, ATCC6623, read-out: MIC Bs
[8] = tested on: A. baumannii ATCC 747 (Ab47); assay: MIC, microdilution with resazurin; type: cell-based, Acinetobacter baumannii; settings: Acinetobacter baumannii, ATCC747, read-out: MIC Ab47
Method in brief: as §1

[9] = tested on: A. baumannii ATCC 19606 (type strain, Ab06); assay: MIC and MBC; type: cell-based, Acinetobacter baumannii; settings: Acinetobacter baumannii
Method in brief: as §1

[10] = tested on: A. baumannii ATCC 19606 (Ab06); assay: BacLight membrane permeability assay; type: cell-based, Acinetobacter baumannii; settings: Ab06, versus positive control colistin at comparable MIC
[11] = tested on: S. aureus ATCC 33599 (MRSA); assay: BacLight membrane permeability assay; type: cell-based, Staphylococcus aureus; settings: versus positive control vancomycin
[12] = tested on: tested Gram-positive bacterial strains; assay: MIC, text summary over tested Gram-positive strains; type: cell-based
[13] = tested on: tested A. baumannii strains; assay: MIC, text summary over A. baumannii strains; type: cell-based, Acinetobacter baumannii
Method in brief: as §1

O=C(O)c1ccc(-n2cc(/C=N/Nc3ccc(F)c(Cl)c3)c(-c3ccc4ccccc4c3)n2)cc1 [Compound 22]
MIC [1]: 3.12 µg/mL (≈ 6.44 µM) | MIC [2]: 6.25 µg/mL (≈ 12.9 µM) | MIC [3]: 1.56 µg/mL (≈ 3.22 µM) | MIC [4]: 0.78 µg/mL (≈ 1.61 µM) | MIC [5]: 3.12 µg/mL (≈ 6.44 µM) | MIC [6]: 3.12 µg/mL (≈ 6.44 µM) | MIC [7]: 6.25 µg/mL (≈ 12.9 µM) | MIC [8]: 12.5 µg/mL (≈ 25.8 µM) | MBC ([9]; ATCC19606): 50 µg/mL (≈ 103 µM) | MIC ([9]; ATCC19606): 6.25 µg/mL (≈ 12.9 µM) | MIC ([9]; ATCC19606, read-out: MIC Ab06): 6.25 µg/mL (≈ 12.9 µM) | membrane disrupting ability, PI/SYTO-9 ratio [10]: better membrane disrupting ability | membrane disruption activity, PI/SYTO-9 ratio [11]: more potent membrane disruption activity than vancomycin | antimicrobial activity against the tested strains [12]: potent inhibitors of tested Gram-positive strains | activity against A. baumannii strains [13]: moderate growth inhibitor
